# Ends that are not written are not given here. MBP = not defined here; MS2 = not defined here; HA = not defined here
# B1: Bam: Drosophila melanogaster Bag-of-marbles, Uniprot P22745, residues 1–442, variously tagged (protein)
# chain: MLNARDVCPEGNDDQQLDHNFKQMEEHLALMVEGNENEDPRKATCEYEDTNEDGATCTSGVLSEIQENFGRLRLCDVTAPLLEFHGLDCLQQIQKRSRHFAFDGSPAKKSRSGGVLVTGPKQKQLQKENVWNRKSKGSASADNIEKLPITIEKLHMIGLHGDCLEHNAVLRLMNLFRSLHDHLTADLGFSRQNSMPSDYLFDMPVKSTMPKSLNVRYQLQVLCTKVERFLVQQRRTLEANRHFDFEKYDECDKLLKGFASYLDNFKLLLKPKMRNRNGNSGSNADKFHTQRMERLLIGLRDWIKAAHLSVHVFNWEMDLEHRYSGAMTESHKSLNERAILLSGAELRAAEARGISAEDLFIAQRYKLGGPIYCVLEQHEFLSALIANPETYFPPSVVAICGPQKLGAVSMEQPSASEEEFEETEEVPSSPPRHTGRVPRFRS
# modifications: left off: MBP, N-terminal, kept
# Legend:
# [1] = test system: β-globin-6xMS2bs reporter; assay: Tethering assay in human HEK293T cells; type: cell-based; settings: MS2-HA-tagged, three independent experiments
# F-Luc-5BoxB-A95C7-HhR = assay: Tethering assay in S2 cells, F-Luc-5BoxB-A95C7-HhR reporter; type: cell-based, Drosophila melanogaster
# CCR4 (GFP-tagged) = assay: Coimmunoprecipitation in S2 cells, CCR4; type: binding, Drosophila melanogaster; settings: HA-tagged Bam, S2 cell lysates, RNaseA
# HA-tagged CCR4 = assay: SBP pull-down in HEK293T cells, CCR4; type: binding
# Summary of the method: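 Control or CAF40-null HEK293T cells coexpressed HA-CCR4 with V5-SBP-tagged full-length test protein or V5-SBP-MBP negative control. SBP pull-down was done in lysates containing RNaseA. Input (1.5% V5-SBP proteins, 1% CCR4–NOT subunits) and bound (10% and 30%) fractions were western blotted with ECL detection.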
# [2] = test system: Dm NOT1-CN9BD–CAF40 complex; assay: In vitro MBP pull-down, Dm CN9BD–CAF40; type: binding, Drosophila melanogaster; settings: MBP-tagged proteins, amylose resin, 50 mM HEPES pH 7.5, 200 mM NaCl, 2 mM DTT, 1 h; SDS-PAGE, Coomassie
# Summary of the method: (§1)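 Proteins were expressed in E. coli BL21 (DE3) Star overnight at 20°C. Tethered-protein constructs carried an N-terminal MBP tag and were purified by amylose resin, anion exchange and gel filtration. MBP (20 µg, negative control) or MBP fusion (40 µg) was incubated 1 h with equimolar purified CCR4–NOT modules plus amylose resin. Beads were washed five times and eluted with 25 mM maltose. Eluates were TCA-precipitated and analysed by SDS-PAGE/Coomassie.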
# NOT3 (GFP-tagged) = assay: Coimmunoprecipitation in S2 cells, NOT3; type: binding, Drosophila melanogaster; settings: HA-tagged Bam, S2 cell lysates, RNaseA
# [3] = test system: Dm NOT1-CN9BD–CAF40 complex (containing CAF40 V186E or 2xMut); assay: In vitro MBP pull-down, Dm CN9BD–CAF40 with CAF40 mutants; type: binding, Drosophila melanogaster; settings: MBP-tagged Bam, pH 7.5, 1 h
# Summary of the method: as §1
# F-Luc-5BoxB mRNA [4] = assay: mRNA half-life in S2 cells after actinomycin D; type: cell-based, Drosophila melanogaster; settings: actinomycin D 5 µg/ml; northern blot
# Summary of the method: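 S2 cells were Effectene-transfected with F-Luc-5BoxB reporter, R-Luc control and λN-HA-tagged test protein. Three days post-transfection they were treated with actinomycin D (5 µg/ml final) and collected at successive time points. Reporter mRNA remaining was measured by northern blotting of total RNA.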
# Dm CAF40 (GFP-tagged) = assay: Coimmunoprecipitation in S2 cells, CAF40; type: binding, Drosophila melanogaster; settings: HA-tagged Bam, S2 cell lysates, RNaseA
# endogenous CAF40 = assay: SBP pull-down in HEK293T cells, CAF40; type: binding, human; settings: V5-SBP-tagged, wild-type HEK293T, RNaseA
# Summary of the method: (§2)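 HEK293T cells expressed V5-SBP-tagged full-length test protein, with V5-SBP-MBP as negative control. SBP pull-down from lysates was done in the presence of RNaseA. Input (1.5% of V5-SBP proteins, 1% of endogenous CCR4–NOT subunits) and bound fractions (10% and 30%, respectively) were analysed by western blotting with ECL detection.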
# endogenous NOT3 = assay: SBP pull-down in HEK293T cells, NOT3; type: binding, human
# Summary of the method: as §2
# endogenous NOT1 = assay: SBP pull-down in HEK293T cells, NOT1; type: binding, human
# Summary of the method: as §2
# F-Luc-5BoxB mRNA [5] = assay: Tethering assay in S2 cells, F-Luc-5BoxB reporter; type: cell-based, Drosophila melanogaster
# endogenous NOT2 = assay: SBP pull-down in HEK293T cells, NOT2; type: binding, human
# Summary of the method: as §2
# Hs CN9BD–CAF40 complex = assay: In vitro MBP pull-down, human CN9BD–CAF40; type: binding; settings: MBP-tagged proteins, amylose resin, 50 mM HEPES pH 7.5, 200 mM NaCl, 2 mM DTT, 1 h; SDS-PAGE, Coomassie
# Summary of the method: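 The Hs complex was MBP-NOT1-CN9BD (V1351–L1588) co-expressed in E. coli with His6-CAF40 (R19–E285), purified on amylose, tags removed by HRV3C, then heparin and gel filtration. MBP (20 µg, control) or MBP fusion (40 µg) was incubated 1 h with equimolar complex and amylose resin. Beads were washed five times, eluted with 25 mM maltose, TCA-precipitated and analysed by SDS-PAGE/Coomassie.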
# NOT1 (GFP-tagged) = assay: Coimmunoprecipitation in S2 cells, NOT1; type: binding, Drosophila melanogaster; settings: HA-tagged Bam, S2 cell lysates, RNaseA
# Dm CAF40 (V186E) = assay: Coimmunoprecipitation in S2 cells, CAF40 V186E; type: binding, Drosophila melanogaster; settings: HA-tagged Bam, S2 cell lysates, RNaseA
# NOT2 (GFP-tagged) = assay: Coimmunoprecipitation in S2 cells, NOT2; type: binding, Drosophila melanogaster; settings: HA-tagged Bam, S2 cell lysates, RNaseA
# Hs CCR4-NOT subcomplexes = assay: In vitro MBP pull-down, other Hs CCR4–NOT subcomplexes; type: binding, human; settings: NOT1-10-11 module, catalytic module, CD, NOT3 N-terminal coiled coil, MBP-tagged Bam, pH 7.5, 1 h
# Summary of the method: as §1
# [6] = test system: catalytic module (containing Hs CCR4a); assay: In vitro MBP pull-down, Hs catalytic module; type: binding, human; settings: recombinant proteins
# [7] = V5-SBP-tagged, wild-type HEK293T, RNaseA
molecule,measurement,setting,value
"CBM alone fused to MBP: MS2-HA-MBP-Bam 13–36 ({MS2-HA-MBP}-DDQQLDHNFKQMEEHLALMVEGNE; reading uncertain; UniProt P22745 13-36, looked up, fragment)",degradation/repression of β-globin-6xMS2bs reporter,[1],as active as full-length Bam
B1,repression of deadenylation-resistant reporter,F-Luc-5BoxB-A95C7-HhR,repressed the expression of this reporter in S2 cells
same,coimmunoprecipitation with CCR4,CCR4 (GFP-tagged),"interacted with NOT1, NOT2, NOT3, CCR4, and CAF40"
same,"pull-down of HA-tagged CCR4, CAF40-null cells",HA-tagged CCR4; CAF40-null HEK293T,did not interact
same,pull-down of HA-tagged CCR4,HA-tagged CCR4; [7],as well as HA-tagged CCR4
same,interaction in pull-down,[2],also interacted with the Dm CN9BD–CAF40 module
same,coimmunoprecipitation with NOT3,NOT3 (GFP-tagged),"interacted with NOT1, NOT2, NOT3, CCR4, and CAF40"
same,disruption of interaction by V186E substitution in CAF40,[3]; CAF40 V186E,sufficient to disrupt the interaction with Bam in vitro
same,disruption of interaction by 2xMut in CAF40,"[3]; CAF40 Y139D, G146W (2xMut)",sufficient to disrupt the interaction with Bam in vitro
same,mRNA half-life,F-Luc-5BoxB mRNA [4],shortening of the mRNA half-life
same,coimmunoprecipitation with CAF40,Dm CAF40 (GFP-tagged),"interacted with NOT1, NOT2, NOT3, CCR4, and CAF40"
same,pull-down of endogenous CAF40,endogenous CAF40,pulled down all of the tested subunits
same,"pull-down of endogenous NOT3, CAF40-null cells",endogenous NOT3; CAF40-null HEK293T,"did not interact with endogenous NOT1, NOT2 and NOT3"
same,pull-down of endogenous NOT3,endogenous NOT3; [7],pulled down all of the tested subunits
same,"pull-down of endogenous NOT1, CAF40-null cells",endogenous NOT1; CAF40-null HEK293T,"did not interact with endogenous NOT1, NOT2 and NOT3"
same,pull-down of endogenous NOT1,endogenous NOT1; [7],pulled down all of the tested subunits
same,tethering activity in CAF40-depleted cells,F-Luc-5BoxB mRNA [5]; CAF40 KD (∼10% of control levels),partially suppressed Bam activity
same,repression in CAF40-depleted cells complemented with CAF40 V186E,F-Luc-5BoxB mRNA [5]; CAF40 KD + CAF40 V186E,not by expression of the CAF40 V186E mutant
same,repression in CAF40-depleted cells complemented with wild-type CAF40,F-Luc-5BoxB mRNA [5]; CAF40 KD + wild-type CAF40,restored by transient expression of wild-type CAF40
same,F-Luc-5BoxB mRNA degradation in DCP2-depleted cells,"F-Luc-5BoxB mRNA [5]; DCP2 knockdown, DCP2 E361Q overexpressed",impaired
same,F-Luc activity in DCP2-depleted cells,"F-Luc-5BoxB mRNA [5]; DCP2 knockdown, DCP2 E361Q overexpressed, F-Luc activity",not restored
same,tethering activity in cells overexpressing CAF40 V186E,F-Luc-5BoxB mRNA [5]; GFP-CAF40 V186E overexpressed,suppressed in cells overexpressing the CAF40 V186E mutant
same,tethering activity in cells overexpressing CAF40 wild-type,F-Luc-5BoxB mRNA [5]; GFP-CAF40 wild-type overexpressed,not when CAF40 wild-type was overexpressed
same,F-Luc-5BoxB mRNA degradation after NOT1 depletion,F-Luc-5BoxB mRNA [5]; NOT1-depleted S2 cells,partially suppressed degradation of F-Luc-5BoxB mRNA
same,"pull-down of endogenous NOT2, CAF40-null cells",endogenous NOT2; CAF40-null HEK293T,"did not interact with endogenous NOT1, NOT2 and NOT3"
same,pull-down of endogenous NOT2,endogenous NOT2; [7],pulled down all of the tested subunits
same,interaction in pull-down,Hs CN9BD–CAF40 complex,interacted only with the CN9BD–CAF40 module
same,coimmunoprecipitation with NOT1,NOT1 (GFP-tagged),"interacted with NOT1, NOT2, NOT3, CCR4, and CAF40"
same,coimmunoprecipitation with CAF40 V186E,Dm CAF40 (V186E),sufficient to abolish binding to full-length Bam in cell lysates
same,coimmunoprecipitation with NOT2,NOT2 (GFP-tagged),"interacted with NOT1, NOT2, NOT3, CCR4, and CAF40"
same,interaction in pull-down with any other subcomplex,Hs CCR4-NOT subcomplexes,not with any other subcomplex
same,direct interaction with the catalytic module,[6],did not observe a direct interaction
same,displacement of CAF1-NOT1 subcomplex from CCR4a,[6],did not competitively displace the CAF1-NOT1 subcomplex from CCR4a
